Screening results (PubChem)
Most compounds without a hit are left out; they make up all but 3.9% or so of the library.
UPR XBP1 act: adaptive UPR (XBP1) activation; CHO-XBP1 luciferase reporter, IRE1-XBP1 UPR activation, luminescence; percent of tunicamycin response, DMSO as zero; activation, % at 20 µM; 330,000 compounds, 0.33% hits; AID 463104;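 active = versus positive control, 20 µM dose yields 30% or more activation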;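 note: 100% = tunicamycin at 10 µg/mL and 0% = DMSO only wells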
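assay system = CHO-XBP1 luciferase reporter cells | amount = 1000 cells/well | buffer or medium = F12 plus 10% FBS | compound dosing = single point, 20 µM final compound, 1% DMSO | incubation = 16-18 h cell attachment at 37 °C, then 6 h compound exposure | detection = Steady-Glo luminescence read | controls = tunicamycin 10 µg/mL and vehicle-only wells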
Gli-Sufu block: blocks Gli-Sufu signaling in a luciferase reporter; Sufu-KO-LIGHT fibroblasts, Gli luciferase reporter luminescence; inhibition, % at 5 µM; 340,000 compounds, 0.74% hits; AID 588413;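 active = inhibition above about 55%, limit read from the data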;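 note: 0% = DMSO-treated cells and 100% = wells with medium but no cells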
697 NFkB inh: inhibitors of the PMA/ionomycin-induced NF-kB reporter in 697 B cells; AID 435022; 330,000 compounds, 0.33% hits; 697 B-cell NF-kB luciferase reporter, 16 h; inhibition, % at 4 µM; in the data active = inhibition above about 35%
Jurkat NFkB inh: inhibitors of the PMA/ionomycin-induced NF-kB reporter in Jurkat cells. AID 435003. inhibition, % at 4 µM. PMA/ionomycin-induced NF-kB luciferase reporter, luminescence. 330,000 compounds, 0.53% hits; in the data active = inhibition above about 50%
CHOP UPR activ: activators of apoptotic arm of unfolded protein response (CHOP) | activation, % at 10 µM | AID 449763 | 330,000 compounds, 0.34% hits | CHO-CHOP luciferase reporter, UPR activation, luminescence; percent of tunicamycin response over DMSO baseline;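 active = at 10 µM dose, activation of 40% or more, normalized to positive control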;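 note: 100% = tunicamycin at 10 µg/mL and 0% = DMSO alone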
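Test system: CHO CHOP reporter cells. Input: 500 CHO-CHOP cells per well. Medium: F12 with 10% FBS. Technique: luciferase luminescence. Measure: percent activation relative to tunicamycin control. Dosing: 10 µM compound, 0.5% DMSO. Timing: 16-18 h cell attachment, then 6 h compound exposure, 37 °C.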
CHOP inhibitor: inhibitors of CHOP induction in ER stress response; CHO-K1 CHOP-promoter luciferase, tunicamycin-induced, 15-18 h; AID 2732; 220,000 compounds, 3.8% hits; inhibition, % at 10 µM;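 active = compounds that reduced the stress-induced luciferase reporter signal by more than about 70% of percent inhibition, limit read from the data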;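 note: 0% = tunicamycin plus vehicle and 100% = wells without tunicamycin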
* hit, by the source's call; · = no result shown.

SMILES	UPR XBP1 act	Gli-Sufu block	697 NFkB inh	Jurkat NFkB inh	CHOP UPR activ	CHOP inhibitor
FC(F)(F)c1cccc(NC(=S)Nc2cccc(NC(=S)Nc3cccc(C(F)(F)F)c3)n2)c1	1	-28	8	-9	2	-1
Cc1cc(OC(C)C)c2c(-c3ccccc3)cc(=O)oc2c1	0	2	20	9	-1	79*
COc1cc2[nH]c(C(=O)N3CCN(c4ccccc4F)CC3)cc2c(OC)c1OC	2	1	18	-6	-1	·
Cc1ccc(S(=O)(=O)NC(C)C(c2cccs2)N2CCN(C)CC2)cc1 (centres undefined)	0	-1	1	-8	-2	32
Cc1ccc(C)c(OCC(=O)Nc2nc3ccc([N+](=O)[O-])cc3s2)c1C	1	8	-6	15	-1	80*
CS(=O)(=O)c1ccc(C(=O)Nc2ccc(S(=O)(=O)N3CCCCC3)cc2)cc1	-2	-4	-34	10	2	·
CCn1c(=N)c(C(=O)NC)cc2c(=O)n3cccc(C)c3nc21	·	5	·	·	·	-17
CC(=O)N1N=C(c2ccc(C)cc2)OC1c1ccc(C)cc1 (centres undefined)	-1	-19	-9	-23	8	75*
O=C(NNC(=O)C1CCN(S(=O)(=O)c2ccc(Cl)cc2)CC1)c1ccccc1O	1	6	4	-3	1	·
Cc1cc(N2CCN(C)CC2)nc2ccc(NC(=S)N3CCCCC3)cc12	·	15	·	·	·	15
CCOC(=O)C(C(=O)Nc1nc2ccccc2s1)C1CCCCC1 (centres undefined)	0	6	-9	8	1	74*
CCCCOc1ccccc1Cn1c(=O)oc2ccccc21	-8	30	-9	3	-1	88*
O=C(N/N=C/c1c(O)ccc2ccccc12)c1cccnc1	0	68*	-1	13	-2	·
Brc1ccc(CSc2ccc3nnc(-c4cccnc4)n3n2)cc1	6	26	-19	8	3	22
Cc1ccnc(NC(=O)CSc2cc(=O)n(C)c3ccccc23)c1	-3	-28	-56	-32	-2	32
CCN1C/C(=C/c2cccc([N+](=O)[O-])c2)C(=O)/C(=C/c2cccc([N+](=O)[O-])c2)C1	·	58*	·	·	·	111*
O=C(Nc1ccc(C(F)(F)F)cc1)c1cnc(N2CCN(c3ccccn3)CC2)c2ccccc12	0	29	-39	9	4	81*
CC(C)CC(=O)O/N=C1\C(=O)N(Cc2ccc(Cl)cc2)c2ccc([N+](=O)[O-])cc21	1	·	1	15	1	90*
Cc1cc(-c2nnc(CCC(=O)N3CCN(Cc4cccc(F)c4)CC3)o2)c(C)o1	0	2	1	-8	4	-3
Cc1ccc(-c2noc(CNC(=O)c3ccc4c(c3)OCO4)n2)cc1	-4	26	10	-5	0	·
CCOC(=O)c1cc(-c2ccc(Cl)cc2)nc2c1c(=O)[nH]c(=O)n2CCOC	1	-11	-2	-8	-2	78*
CC(NS(=O)(=O)c1ccccc1)C1CC2CCC1C2 (centres undefined)	0	12	-23	-21	3	·
CCc1ccc(NC(=O)Cn2c(=O)n(CCCC(=O)NCc3ccco3)c(=O)c3ccccc32)cc1	-2	0	-9	-1	1	76*
COc1ccc(NC2=C(Cl)C(=O)N(CCc3ccccc3)C2=O)cc1	5	-33	-47	-31	5	2
CCCCc1nc(N)c(C#N)c(-c2ccco2)c1CCC	1	7	-2	7	0	77*
SMILES	UPR XBP1 act	Gli-Sufu block	697 NFkB inh	Jurkat NFkB inh	CHOP UPR activ	CHOP inhibitor
Nc1ncnc2c1ncn2[C@@H]1O[C@H](CNCc2c(OCc3ccccc3F)ccc3ccccc23)[C@@H](O)[C@H]1O	1	42	-8	-15	-1	·
CC(C)Oc1ccc(/C=N/NC(=O)C2CCCN2S(=O)(=O)c2ccc(Cl)cc2)cc1 (centres undefined)	-1	2	7	-11	1	79*
CCOC(=O)C1=C(C)NC(=S)NC1c1ccc(-c2ccc(Cl)cc2)o1 (centres undefined)	-1	8	3	15	1	72*
Cc1cccc(N=C2NC(=O)S/C2=C\c2ccco2)c1	-2	8	-3	9	-1	72*
COCCN1C(=O)c2cc(C(=O)Nc3cccc(F)c3)ccc2C1Nc1cccc(F)c1 (centres undefined)	1	8	5	3	1	90*
CNC(=S)N(CCc1c(C)[nH]c2ccc(F)cc12)Cc1ccco1	0	1	13	-1	1	·
